Data on one compound can be found in ChEMBL document CHEMBL4382221, “First-in-class DAPK1/CSF1R dual inhibitors: Discovery of 3,5-dimethoxy-N-(4-(4-methoxyphenoxy)-2-((6-morpholinopyridin-3-yl)amino)pyrimidin-5-yl)benzamide as a potential anti-tauopathies agent” (Eur J Med Chem, 2019).

Active and inactive are the calls of the source. The rule behind the calls is not given here.

In assay [1] the target is Death-associated protein kinase 1 (Homo sapiens, UniProt P53355). In words: Inhibition of human DAPK1 (1 to 363 residues) at 10 uM using KKLNRTLSFAEPG as substrate after 120 mins in presence of 10 uM [gamma-33P]-ATP by filtration method relative to control. The method in brief:
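Radiometric HotSpot assay measuring substrate phosphorylation directly, with 10 μM ATP. Single-dose screen at 10 μM in duplicate, reported as mean % inhibition from two independent experiments.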

For assay [2], the target named is Platelet-derived growth factor receptor beta (Homo sapiens) (UniProt P09619). Put plainly: Inhibition of human PDGFRbeta at 10 uM using poly[Glu:Tyr] (4:1) as substrate after 120 mins [gamma-33P]-ATP by filtration method. The method in brief:
(§1)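 Radiometric kinase selectivity panel of 47 kinases, with compound at 10 μM. Data are means ± SD of two independent experiments.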

For assay [3], the target named is T1, Serine/threonine-protein kinase 17A (Homo sapiens) (UniProt Q9UEE5).
T1 sequence (whole entry): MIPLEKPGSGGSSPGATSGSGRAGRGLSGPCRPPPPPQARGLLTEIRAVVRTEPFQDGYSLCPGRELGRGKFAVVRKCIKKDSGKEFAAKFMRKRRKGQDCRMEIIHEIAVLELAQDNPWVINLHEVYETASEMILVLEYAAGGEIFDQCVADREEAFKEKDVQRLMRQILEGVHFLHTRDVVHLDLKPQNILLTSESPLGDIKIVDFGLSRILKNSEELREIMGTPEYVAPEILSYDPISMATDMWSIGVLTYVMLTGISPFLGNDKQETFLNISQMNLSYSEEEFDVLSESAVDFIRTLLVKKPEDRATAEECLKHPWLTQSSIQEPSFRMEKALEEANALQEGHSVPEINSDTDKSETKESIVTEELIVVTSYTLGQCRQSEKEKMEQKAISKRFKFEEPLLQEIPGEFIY
Put plainly: Inhibition of human DRAK1 at 10 uM using KKLNRTLSFAEPG as substrate after 120 mins [gamma-33P]-ATP by filtration method. In short, it runs like this: as §1

Assay [4] deals with Tyrosine-protein kinase Lyn (Homo sapiens) (UniProt P07948). Put plainly: Inhibition of human LYN at 10 uM using poly[Glu:Tyr] (4:1) as substrate after 120 mins [gamma-33P]-ATP by filtration method. The method in brief: as §1
Tyrosine-protein kinase Lyn (Homo sapiens), sequence (P07948 2-512 limits assumed): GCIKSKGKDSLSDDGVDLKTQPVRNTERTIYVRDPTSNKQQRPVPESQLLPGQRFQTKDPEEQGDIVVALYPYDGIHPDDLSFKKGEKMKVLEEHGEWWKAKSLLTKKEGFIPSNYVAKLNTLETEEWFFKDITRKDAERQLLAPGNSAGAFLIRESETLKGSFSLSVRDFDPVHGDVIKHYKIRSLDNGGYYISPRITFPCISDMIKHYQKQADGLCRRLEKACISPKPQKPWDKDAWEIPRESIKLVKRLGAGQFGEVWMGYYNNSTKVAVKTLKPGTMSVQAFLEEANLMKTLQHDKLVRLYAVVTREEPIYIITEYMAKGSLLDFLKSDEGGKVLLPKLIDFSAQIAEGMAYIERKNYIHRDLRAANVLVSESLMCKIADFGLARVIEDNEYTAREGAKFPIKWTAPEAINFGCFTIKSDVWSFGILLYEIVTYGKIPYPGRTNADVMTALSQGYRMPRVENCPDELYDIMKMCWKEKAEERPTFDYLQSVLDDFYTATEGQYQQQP
The target in assay [5] is Leucine-rich repeat serine/threonine-protein kinase 2 (Homo sapiens) (UniProt Q5S007). In words: Inhibition of human LRRK2 at 10 uM using RLGRDKYKTLRQIRQ as substrate after 120 mins [gamma-33P]-ATP by filtration method. In short, it runs like this: as §1
Leucine-rich repeat serine/threonine-protein kinase 2 (Homo sapiens), sequence (Q5S007 whole entry): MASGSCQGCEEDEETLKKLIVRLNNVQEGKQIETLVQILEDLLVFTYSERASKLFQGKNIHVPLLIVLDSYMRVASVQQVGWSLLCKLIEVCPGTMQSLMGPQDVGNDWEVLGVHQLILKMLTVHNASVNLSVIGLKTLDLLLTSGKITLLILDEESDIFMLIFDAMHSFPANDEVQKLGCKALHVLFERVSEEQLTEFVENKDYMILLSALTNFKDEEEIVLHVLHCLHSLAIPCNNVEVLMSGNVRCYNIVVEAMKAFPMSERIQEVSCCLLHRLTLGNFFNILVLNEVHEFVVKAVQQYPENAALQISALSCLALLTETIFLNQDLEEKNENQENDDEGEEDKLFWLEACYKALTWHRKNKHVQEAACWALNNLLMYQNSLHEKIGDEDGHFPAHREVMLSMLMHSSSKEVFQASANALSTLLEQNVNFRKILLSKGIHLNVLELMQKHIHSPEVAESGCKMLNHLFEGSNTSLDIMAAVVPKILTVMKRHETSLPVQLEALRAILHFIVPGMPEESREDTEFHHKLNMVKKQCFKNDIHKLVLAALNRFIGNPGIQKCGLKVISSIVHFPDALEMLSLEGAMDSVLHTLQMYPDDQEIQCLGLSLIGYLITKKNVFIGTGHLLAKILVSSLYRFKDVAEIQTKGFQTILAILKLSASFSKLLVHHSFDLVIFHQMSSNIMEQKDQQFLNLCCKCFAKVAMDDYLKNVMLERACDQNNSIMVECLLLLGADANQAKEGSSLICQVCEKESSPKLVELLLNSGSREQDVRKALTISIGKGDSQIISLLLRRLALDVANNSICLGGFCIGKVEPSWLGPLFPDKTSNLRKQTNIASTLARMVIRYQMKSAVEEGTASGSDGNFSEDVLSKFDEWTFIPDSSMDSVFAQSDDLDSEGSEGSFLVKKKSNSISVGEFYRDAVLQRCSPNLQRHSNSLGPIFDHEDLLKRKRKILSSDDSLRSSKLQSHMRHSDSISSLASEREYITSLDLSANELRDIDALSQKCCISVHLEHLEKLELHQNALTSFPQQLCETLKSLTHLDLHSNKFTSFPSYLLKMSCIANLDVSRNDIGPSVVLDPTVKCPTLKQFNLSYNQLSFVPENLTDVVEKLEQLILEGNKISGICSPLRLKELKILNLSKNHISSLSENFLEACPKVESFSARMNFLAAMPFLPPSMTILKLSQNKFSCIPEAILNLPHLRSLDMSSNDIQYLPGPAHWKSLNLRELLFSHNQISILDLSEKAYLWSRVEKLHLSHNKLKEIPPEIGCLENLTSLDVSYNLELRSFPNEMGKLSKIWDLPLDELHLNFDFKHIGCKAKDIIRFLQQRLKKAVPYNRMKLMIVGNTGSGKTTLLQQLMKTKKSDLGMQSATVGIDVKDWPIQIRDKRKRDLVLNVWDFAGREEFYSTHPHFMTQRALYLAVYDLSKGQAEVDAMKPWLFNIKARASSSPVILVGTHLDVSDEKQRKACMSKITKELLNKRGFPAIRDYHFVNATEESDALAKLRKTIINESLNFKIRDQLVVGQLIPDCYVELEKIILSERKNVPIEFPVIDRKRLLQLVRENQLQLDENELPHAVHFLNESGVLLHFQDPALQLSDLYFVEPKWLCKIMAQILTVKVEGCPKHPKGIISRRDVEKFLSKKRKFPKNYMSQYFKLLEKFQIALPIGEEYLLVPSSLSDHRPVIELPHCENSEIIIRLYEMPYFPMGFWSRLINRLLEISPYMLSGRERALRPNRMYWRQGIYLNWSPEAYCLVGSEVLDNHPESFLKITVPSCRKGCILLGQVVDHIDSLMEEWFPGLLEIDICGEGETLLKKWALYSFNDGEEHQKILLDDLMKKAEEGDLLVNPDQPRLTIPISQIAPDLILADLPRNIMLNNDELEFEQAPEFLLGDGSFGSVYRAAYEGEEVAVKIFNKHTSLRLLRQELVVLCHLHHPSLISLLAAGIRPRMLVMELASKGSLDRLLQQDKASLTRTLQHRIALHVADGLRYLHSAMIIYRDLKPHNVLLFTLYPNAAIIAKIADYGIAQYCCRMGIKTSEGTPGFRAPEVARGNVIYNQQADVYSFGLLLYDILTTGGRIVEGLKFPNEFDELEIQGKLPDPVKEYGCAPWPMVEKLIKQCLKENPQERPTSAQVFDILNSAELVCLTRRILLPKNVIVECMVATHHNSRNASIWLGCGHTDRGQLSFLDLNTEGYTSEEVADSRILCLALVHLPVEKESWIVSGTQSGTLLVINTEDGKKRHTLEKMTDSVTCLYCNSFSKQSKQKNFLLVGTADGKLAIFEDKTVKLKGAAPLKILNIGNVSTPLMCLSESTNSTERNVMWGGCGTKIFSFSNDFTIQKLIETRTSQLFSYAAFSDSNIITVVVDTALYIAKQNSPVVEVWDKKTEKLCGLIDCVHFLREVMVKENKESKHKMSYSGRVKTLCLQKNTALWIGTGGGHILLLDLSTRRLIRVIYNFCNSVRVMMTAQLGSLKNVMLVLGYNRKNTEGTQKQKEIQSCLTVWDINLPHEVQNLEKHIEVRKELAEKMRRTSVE

Death-associated protein kinase 1, sequence (P53355 whole entry, looked up, the tested form may be a part): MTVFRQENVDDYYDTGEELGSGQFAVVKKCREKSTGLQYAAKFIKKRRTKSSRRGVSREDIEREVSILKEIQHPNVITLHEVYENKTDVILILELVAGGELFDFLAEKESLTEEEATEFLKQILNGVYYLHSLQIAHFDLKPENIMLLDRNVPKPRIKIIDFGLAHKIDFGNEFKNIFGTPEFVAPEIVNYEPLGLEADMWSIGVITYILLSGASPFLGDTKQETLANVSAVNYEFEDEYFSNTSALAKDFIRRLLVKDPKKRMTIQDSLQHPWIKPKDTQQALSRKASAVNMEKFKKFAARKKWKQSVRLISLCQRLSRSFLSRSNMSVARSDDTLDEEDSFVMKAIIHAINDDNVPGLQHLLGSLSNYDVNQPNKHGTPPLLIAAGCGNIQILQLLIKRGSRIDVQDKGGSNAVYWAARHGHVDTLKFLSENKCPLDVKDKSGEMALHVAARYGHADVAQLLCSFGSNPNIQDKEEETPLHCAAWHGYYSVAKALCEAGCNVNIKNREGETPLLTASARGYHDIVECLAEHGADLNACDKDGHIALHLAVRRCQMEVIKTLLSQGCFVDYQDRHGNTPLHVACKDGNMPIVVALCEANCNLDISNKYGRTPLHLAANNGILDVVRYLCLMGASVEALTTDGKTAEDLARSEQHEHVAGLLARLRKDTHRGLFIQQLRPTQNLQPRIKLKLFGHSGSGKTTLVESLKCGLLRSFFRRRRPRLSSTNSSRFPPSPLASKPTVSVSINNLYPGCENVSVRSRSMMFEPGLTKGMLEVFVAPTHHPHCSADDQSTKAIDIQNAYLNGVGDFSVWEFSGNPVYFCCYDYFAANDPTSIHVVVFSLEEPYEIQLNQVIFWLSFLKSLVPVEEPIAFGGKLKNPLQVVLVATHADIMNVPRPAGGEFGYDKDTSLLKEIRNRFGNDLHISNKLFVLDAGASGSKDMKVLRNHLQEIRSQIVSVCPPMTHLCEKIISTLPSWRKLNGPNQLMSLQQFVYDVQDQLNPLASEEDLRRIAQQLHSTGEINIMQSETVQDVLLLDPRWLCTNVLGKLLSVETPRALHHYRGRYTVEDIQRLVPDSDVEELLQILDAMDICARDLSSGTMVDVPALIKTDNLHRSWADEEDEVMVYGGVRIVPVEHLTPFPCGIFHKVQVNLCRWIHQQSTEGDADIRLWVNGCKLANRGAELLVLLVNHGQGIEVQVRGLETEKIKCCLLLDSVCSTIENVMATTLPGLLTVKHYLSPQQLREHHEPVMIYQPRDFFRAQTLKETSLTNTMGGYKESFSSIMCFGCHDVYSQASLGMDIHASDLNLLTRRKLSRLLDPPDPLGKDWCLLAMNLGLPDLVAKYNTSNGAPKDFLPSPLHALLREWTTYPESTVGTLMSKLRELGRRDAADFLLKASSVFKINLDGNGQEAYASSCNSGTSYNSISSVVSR

Usually inhibition stands for the relative decrease from the control value, in per cent. For `COc1ccc(Oc2nc(Nc3ccc(N4CCOCC4)nc3)ncc2NC(=O)c2cc(OC)cc(OC)c2)cc1`, the inhibition in assay [1] was 66.2%. The inhibition result in assay [2], in assay [3] and in assay [5] was “inactive” each time. Moreover, in assay [4], the inhibition result was “Active”.
